High-throughput results deposited in PubChem by several laboratories.
bovine MsrA act – bovine methionine sulfoxide reductase A activation | purified bovine MsrA, absorbance read-out | activation, % at 10.6 µM | actives 0.3% (n = 360,000); in the data active means activation above about 7.5%
procasp3 activ – activates human procaspase-3 | AID 463141 | P42574 | actives 0.11% (n = 330,000) | activation, % at 8.5 µM | recombinant procaspase-3 D3A, Ac-DEVD-pNA absorbance 405 nm;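 active means activation above the mean of all tested compounds plus 3 SD, cut at about 21% in these data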
Target sequence (P42574 whole entry D9A/D28A/D175A): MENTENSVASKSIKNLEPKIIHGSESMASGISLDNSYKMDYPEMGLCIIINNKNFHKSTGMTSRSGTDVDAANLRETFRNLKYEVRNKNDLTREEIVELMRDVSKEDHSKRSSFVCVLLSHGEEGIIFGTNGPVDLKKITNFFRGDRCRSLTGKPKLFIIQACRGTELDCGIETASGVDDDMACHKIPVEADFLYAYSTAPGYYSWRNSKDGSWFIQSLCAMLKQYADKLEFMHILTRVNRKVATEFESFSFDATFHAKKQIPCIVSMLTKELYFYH
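material = Procaspase-3 D3A mutant | probe or stimulus = Ac-DEVD-pNA | compound = single dose, 8.5 µM nominal compound, 0.8% DMSO | timing = 1 h preincubation, 2 h reaction | measured by = 405 nm absorbance of p-nitroaniline, reads at 0 and 120 min | benchmarks = DMSO-only low control, 5 µM PC-3 D3A high control | repeats = singlicate, each compound tested once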
A1 inh – inhibitors of the anti-apoptotic protein A1, read as caspase activation | MEF A1-2A-BIM cells, Caspase-Glo 3/7 luminescence, 3 h; percent of clofoctol response, vehicle zero | caspase activation, % (test concentration not listed) | actives 0.066% (n = 330,000);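 active means over half of replicate activation scores above 10%, or exactly half above 10 with the replicate mean above 10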
MsrA inhibitor – inhibits bovine methionine sulfoxide reductase A; actives 0.75% (n = 360,000); purified bovine MsrA, absorbance read-out; inhibition, % at 15.5 µM; AID 651718; in the data active means inhibition above about 4.5%
proCasp7 act – counter-screen for procaspase-3 activators: activators of human procaspase-7. recombinant procaspase-7, Ac-DEVD-pNA absorbance 405 nm; D23A/D198A/D206A triple mutant, cannot self-cleave; scale: DMSO 0, 5 µM enzyme 100. actives 0.093% (n = 330,000). activation, % at 8.5 µM;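 active means percent activation above the screen-wide mean plus 3 SD, cut at about 25% in these data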
Target sequence (P55210 whole entry D23A/D198A/D206A): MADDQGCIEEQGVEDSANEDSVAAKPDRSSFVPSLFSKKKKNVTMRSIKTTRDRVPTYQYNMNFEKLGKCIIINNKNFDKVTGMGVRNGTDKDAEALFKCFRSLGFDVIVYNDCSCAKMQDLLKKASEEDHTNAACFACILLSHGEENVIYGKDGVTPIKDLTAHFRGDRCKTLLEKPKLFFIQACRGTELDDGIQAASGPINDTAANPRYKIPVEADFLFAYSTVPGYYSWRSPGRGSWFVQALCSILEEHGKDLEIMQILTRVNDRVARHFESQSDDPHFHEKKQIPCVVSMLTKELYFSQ
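Assay system: Uncleavable procaspase-7 mutant enzyme | Input: 2 µM procaspase-7 mutant as dispensed | Timing: 1 h compound preincubation, 2 h substrate cleavage, 25 °C | Repeats: One well per compound | Control set: DMSO wells as 0%, DMSO with 5 µM added PC-7 as 100% | Technique: Epi-absorbance of released pNA at 405 nm, two timepoints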
MsrA act confirm – bovine methionine sulfoxide reductase A activation confirmed | purified bovine MsrA, absorbance read-out | AID 602270 | shares compounds with bovine MsrA act | actives 12% (n = 1,000) | activation, % at 10.6 µM; in the data active means activation above about 4%;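 further: enzyme coupled to thioredoxin and thioredoxin reductase with NADPH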
Each line names hits and unclear results; the compound was inactive in the other large screens (follow-up assays come after a bar, where shown). Shown are actives, neighbours in structure and some others; about 1.2% of the full set was active somewhere.

S=c1nc(-c2ccccc2Cl)[nH][nH]1	bovine MsrA act 8.1 | MsrA act confirm inactive
COc1ccc(CN(C(=O)c2ccco2)c2ccc(C)cc2)cc1OC	bovine MsrA act 7.9 | MsrA act confirm inactive
COCCNC(=S)N(C)[C@H]1C[C@H]2c3[nH]c4ccccc4c3CCN2C(=O)[C@H]1[C@H](C)O	none (no result: bovine MsrA act, procasp3 activ, A1 inh, proCasp7 act)
Cn1c(SCc2cccc(Cl)c2)nc(C(F)(F)F)cc1=O	bovine MsrA act 8.4 | MsrA act confirm inactive
CC(C)c1ccc(NC(=S)NCc2cccs2)cc1	bovine MsrA act 8.1 | MsrA act confirm inactive
O=C(CSCc1ccc(Cl)cc1)NN=C1CCCC1	bovine MsrA act 8.1 | MsrA act confirm inactive
CC1CCCC(C)N1/N=C/c1cc(Br)cc(Br)c1O (configuration not stated)	bovine MsrA act 9.2 | MsrA act confirm inactive
Cc1ccc(-c2ccnc(=S)[nH]2)cc1	bovine MsrA act 9.4 | MsrA act confirm 6.2
CCOc1ccccc1OCCCNCc1ccco1	bovine MsrA act 13.4 | MsrA act confirm inactive
CSc1oc(-c2ccccc2)nc1S(=O)(=O)c1ccc(C)cc1	bovine MsrA act 8.0 (no result: A1 inh) | MsrA act confirm inactive
CC(=O)c1c(C)nc(-c2cccc([N+](=O)[O-])c2)n1O	none
CCn1nc(C(=O)OCC(=O)Nc2ncc(Cl)c(C)c2Cl)c2ccccc2c1=O	bovine MsrA act 18.6 | MsrA act confirm inactive
CCC(C)(C)n1nnnc1C(c1ccc(C)cc1)N1CCN(Cc2ccc3c(c2)OCO3)CC1 (configuration not stated)	bovine MsrA act 8.7 | MsrA act confirm inactive
O=[N+]([O-])c1ccccc1-c1ccc(/C=N/n2cnnc2)o1	none
CC1=C(C#N)C(c2ccc(O)cc2)C2=C(CC(C)(C)CC2=O)N1 (configuration not stated)	bovine MsrA act 10.4 | MsrA act confirm inactive
COc1cc(S(=O)(=O)Nc2ccc(C)cc2)ccc1N=Cc1c(C)c(C#N)c(=O)n(C)c1O	none
O=C(Nc1ccncc1)C1CCN(S(=O)(=O)c2ccc(Cl)c(C(F)(F)F)c2)CC1	none
CC(C)CCN1CC(C(=O)NC(C)C)CC1=O (configuration not stated)	bovine MsrA act 10.9 | MsrA act confirm inactive
CCCCc1nnc(NC(=O)CCS(=O)(=O)c2ccc(C)cc2)s1	bovine MsrA act 7.8 | MsrA act confirm inactive
Cc1nnc(SCCC#N)n(CCC#N)c1=O	bovine MsrA act 9.2 | MsrA act confirm inactive
COc1ccc2oc(C(=O)OCC(=O)NC3CCCCC3)c(C)c2c1	none
CCc1nc2ccc(C(=O)Nc3ccc(NC(C)=O)cc3)cn2c1N(C)CCC(C)C	bovine MsrA act 8.8 (no result: procasp3 activ, A1 inh, proCasp7 act) | MsrA act confirm inactive
FC(F)(F)c1ccc(N/N=C/c2cccnc2)nc1	none
C1CCc2nc3c(nc2C1)CCCC3	bovine MsrA act 17.4 | MsrA act confirm inactive
O=C(c1ccccc1Cl)N1CCSCCS1(=O)=O	none (no result: bovine MsrA act, procasp3 activ, A1 inh, proCasp7 act)
CC(=O)N(C)c1ccc(N=Nc2c(C)[nH]n(-c3ccccc3)c2=O)cc1	bovine MsrA act 8.0 | MsrA act confirm inactive
O=C(Cc1ccccc1)c1ccc(N2CCOCC2)cc1	none (no result: procasp3 activ, A1 inh, proCasp7 act)
COC(=O)C[C@@H]1C=C[C@@H](NC(=O)CN(C)C)[C@@H](CO)O1	none (no result: bovine MsrA act, procasp3 activ, A1 inh, proCasp7 act)
Cc1ccc(C2(C)NC(=O)N(CC(=O)Nc3ccc4c(c3)OCO4)C2=O)cc1 (configuration not stated)	bovine MsrA act 11.1 | MsrA act confirm inactive
CNC(=O)C1(C)CCN1C(=O)Cc1ccc(C(C)C)cc1 (configuration not stated)	none (no result: procasp3 activ, A1 inh, proCasp7 act)
COC(=O)c1ccc(/C=C2/SC(=S)N(CCC(=O)NCCCN3CCOCC3)C2=O)cc1	bovine MsrA act 8.1 | MsrA act confirm inactive
O=C(COC(=O)c1c[nH]c2ccccc12)NC1CCCC1	bovine MsrA act 21.6 | MsrA act confirm inactive
CC1=C(C(=O)OC2CCCCCCC2)C(c2cccc(O)c2)NC(=O)N1 (configuration not stated)	bovine MsrA act 8.9 | MsrA act confirm inactive
COc1ccc(NC2=CC(=O)CC(C)(C)C2)cc1	none
O=C1NCCN(Cc2ccc(Cl)c(F)c2)C1CC(=O)N1CCCCO1 (configuration not stated)	bovine MsrA act 8.6 | MsrA act confirm inactive
Fc1ccccc1/C=N/n1c(COc2ccccc2)n[nH]c1=S	bovine MsrA act 9.9 | MsrA act confirm inactive
COC(=O)Cn1nnc(N2CCOCC2)n1	bovine MsrA act 8.0 | MsrA act confirm inactive
CC(C)(C)OC(=O)N1CCN(C(c2ccnc3ccccc23)c2nnnn2-c2ccc3c(c2)OCCO3)CC1 (configuration not stated)	none (no result: procasp3 activ, A1 inh, proCasp7 act)
CCc1cc2c(-c3ccccc3)cc(=O)oc2cc1OC(=O)c1cccs1	bovine MsrA act 11.1 | MsrA act confirm inactive
CC(=O)Nc1cccc(NC(=O)C(=O)NCC(c2ccco2)N2CCc3ccccc32)c1 (configuration not stated)	none
O=C(O)C1CSC(CCc2ccccc2)N1 (configuration not stated)	bovine MsrA act 7.8 | MsrA act confirm inactive
O=C(c1ccco1)N1CCN(CCCCOc2ccc(F)cc2)CC1	bovine MsrA act 9.4 | MsrA act confirm inactive
CCOc1ccccc1CNC(=O)c1cc2oc3ccccc3c2n1CC	bovine MsrA act 8.1 | MsrA act confirm inactive
COc1cc(/C=N/N=C(\N)c2nonc2N)cc(OC)c1O	none
Cc1cc(-c2ccccc2)cc(=O)[nH]1	bovine MsrA act 12.8 (no result: procasp3 activ, A1 inh, proCasp7 act) | MsrA act confirm inactive
CCOc1ccc2nc(NC(=S)N(C)C)sc2c1	bovine MsrA act 8.1 (no result: A1 inh) | MsrA act confirm inactive
COc1cc(/C=N/Nc2ccccn2)ccc1O	none
Cc1ccc(S(=O)(=O)NC2=NCCCCC2)cc1	bovine MsrA act 12.8 | MsrA act confirm inactive
CC(C)OP(=O)(OC(C)C)C(C)NC(=O)Cc1ccccc1 (configuration not stated)	bovine MsrA act 17.3 | MsrA act confirm inactive
Cn1cc(/C=C/C(=O)c2ccccc2)c2ccccc21	bovine MsrA act 9.1 | MsrA act confirm inactive
CCCOc1ccccc1/C=N/Nc1ccnc(=O)[nH]1	none
COCCNC(=S)N(C)[C@H]1C[C@H]2c3[nH]c4c(-c5ccc6c(c5)OCO6)cccc4c3CCN2C(=O)[C@H]1[C@H](C)O	none (no result: bovine MsrA act, procasp3 activ, A1 inh, proCasp7 act)
COC(=O)[C@H](NC(=O)c1cc(-c2ccccc2)sc1N)C(C)C	none (no result: bovine MsrA act, procasp3 activ, A1 inh, proCasp7 act)
Nc1c(N)c2ccccc2oc1=O	none
COc1cc(OC)c2c(=O)c3c(C(=O)O)c(O)ccc3oc2c1	none (no result: bovine MsrA act, procasp3 activ, A1 inh, proCasp7 act)
COC(=O)[C@]12C[C@H](CC(=O)N3CCCC3)C(=O)N(Cc3ccccc3)C1=C[C@H](C(C)(C)C)O[C@@H]2C	none (no result: bovine MsrA act, procasp3 activ, A1 inh, proCasp7 act)
O=C(NCc1ccccc1)[C@@H]1CCCN1C(=O)[C@H]1CCCN1C(=O)c1c(F)cccc1F	none (no result: bovine MsrA act, procasp3 activ, A1 inh, proCasp7 act)
